Compound activity (PubChem BioAssay)
Kir21 inh – inhibitors of mouse Kir2.1 inward-rectifier potassium channel | P35561 | HEK293-Kir2.1, FluxOR thallium flux fluorescence; active compounds read low | B-score at 10 µM | actives 0.85% (n = 310,000);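 active means fluorescence ratio B-score at or below minus 3 SD of library scores, with starting-brightness B-score within 2 SD, cut at about -4.2 in these data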;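 further: channel flux triggered by added potassium and thallium sulfate stimulus; B-score of peak minus minimum fluorescence over baseline after thallium stimulus; more negative B-score means stronger Kir2.1 block with less thallium influx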
Target sequence (P35561 whole entry, looked up): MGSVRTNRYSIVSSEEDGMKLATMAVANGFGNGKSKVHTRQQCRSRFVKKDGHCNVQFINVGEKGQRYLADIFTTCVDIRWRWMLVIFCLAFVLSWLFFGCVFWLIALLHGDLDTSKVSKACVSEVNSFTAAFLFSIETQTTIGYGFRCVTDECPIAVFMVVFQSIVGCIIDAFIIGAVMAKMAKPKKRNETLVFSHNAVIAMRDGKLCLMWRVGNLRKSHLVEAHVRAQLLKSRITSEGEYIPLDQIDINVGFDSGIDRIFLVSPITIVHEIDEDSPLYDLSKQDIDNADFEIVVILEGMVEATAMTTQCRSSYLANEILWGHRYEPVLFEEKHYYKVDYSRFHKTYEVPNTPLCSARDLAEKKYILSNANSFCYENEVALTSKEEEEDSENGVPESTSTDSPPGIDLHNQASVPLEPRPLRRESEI
hERG rescue – hERG (human) protection from proarrhythmic block | Q12809 | CHO-hERG, FluxOR thallium flux, dofetilide IC70 present | activation (rescue from dofetilide block), less the hit threshold, % at 10 µM | actives 0.51% (n = 310,000);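 active means activation above the mean of controls blocked by dofetilide plus 5 SD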;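 further: thallium influx through hERG after potassium depolarization seen as dye fluorescence rise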
KCNQ1 inh – human KCNQ1 channel inhibition | P51787 | CHO-K1 KCNQ1, FluxOR thallium flux fluorescence; active compounds read high | B-score at 10 µM | actives 1.3% (n = 310,000);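 active means compounds whose thallium flux B-score, printed positive for inhibition, exceeds three library SD while starting fluorescence stays within three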;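 further: channel opened by potassium depolarization with thallium stimulus after 20 min compound exposure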
KCNQ1 pot – potentiates or activates the human KCNQ1 potassium channel; P51787; B-score at 10 µM; actives 0.35% (n = 310,000); CHO-K1 KCNQ1, thallium flux FluxOR fluorescence; active compounds read high;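 active means fluorescence ratio B-score, a plate-corrected score, at least three library SD, with initial intensity B-score within 5 SD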
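System: Stable KCNQ1 CHO-K1 line | Incubation: 90 min dye loading and 20 min compound exposure, both at room temperature | Measure: Ratio B score | Medium: Assay buffer for compound exposure, DMSO matched across wells | Compound dosing: Single-concentration screen | Probe or stimulus: K+/Tl+ depolarizing stimulus | Measured by: Kinetic FluxOR fluorescence, 10 s baseline plus 110 s post-stimulus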
KCNK9 inh – human KCNK9 channel inhibition. Q9NPC2. HEK293 KCNK9, FluxOR thallium flux fluorescence; active compounds read low. B-score at 10 µM. actives 1.2% (n = 310,000);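 active means ratio B-score over 3 SD below the library mean, with starting fluorescence within 5 SD of its mean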;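 further: negative B-score means less thallium flux so channel inhibition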
KCNK3 block – human KCNK3 channel inhibition, primary screen | O14649 | CHO-KCNK3 thallium flux, FluxOR fluorescence; active compounds read low | B-score at 10 µM | actives 0.84% (n = 340,000) | AID 602410;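 active means B-score under library mean minus 4 SD, starting fluorescence ratio at most library mean plus 5 SD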;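 further: more negative B-score means stronger inhibition of thallium flux through KCNK3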
KCNK9 inh conf – human KCNK9 inhibitor confirmation; shares compounds with KCNK9 inh; HEK293 KCNK9 cells, FluxOR thallium flux fluorescence; inhibition, % at 10 µM; actives 43% (n = 4,900); AID 492992;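 active means thallium signal inhibited by more than 5 SD of the compound-free buffer control wells, on both duplicate plates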;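 further: 0% = assay buffer control wells without compound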
Kir21 sel – tests whether KCNK9 modulators also affect mouse Kir2.1; shares compounds with KCNK9 inh; Kir2.1 cells, FluxOR thallium flux fluorescence; inhibition, % at 10 µM; actives 4% (n = 4,900);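 active means thallium signal drop more than 5 SD beyond the mean of the no-compound control wells, seen in both duplicate plates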;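 further: signal is fluorescence rise after thallium addition divided by baseline fluorescence; plate controls were assay buffer only for no effect and full block by chlorpromazine control for full effect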
HEK293 Tl ctr – second counter-screen for KCNK9 modulators: effect in non-induced cells; shares compounds with KCNK9 inh; non-induced KCNK9-HEK293, FluxOR thallium flux; inhibition, % at 10 µM; actives 40% (n = 4,900);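 active means thallium signal drop beyond 5 SD of the untreated control mean, on both duplicate plates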;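 further: plate controls were buffer only IC0 wells for no effect and SID17386958 at its maximal inhibitory level for full effect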
KCNK3 inh conf – human KCNK3 channel inhibition, confirmation assay. CHO-KCNK3 thallium flux, FluxOR fluorescence; 0% buffer, 100% carvedilol maximal block. actives 99% (n = 2,400). shares compounds with KCNK3 block. ratio percent of control, % at 10 µM;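 active means ratio percent of control, averaged over triplicates, above buffer control mean plus 5 SD, cut at about 64% in these data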;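 further: ratio is the fluorescence rise from min to max over baseline after thallium stimulus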
KCNK3 uninduced – activity in cells without induced KCNK3 expression. non-induced KCNK3 parental cells, FluxOR thallium flux; active compounds read low. AID 651747. actives 40% (n = 2,400). shares compounds with KCNK3 block. thallium flux ratio (lower = more inhibition) at 10 µM;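 active means thallium flux ratio, averaged over three wells, more than 5 SD below the buffer control mean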;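 further: host cells are CHO cells without KCNK3 induction; ratio is peak minus trough fluorescence over baseline then normalized to buffer controls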
Starred values were filed as active, the others as inactive. Hits are enriched below; roughly 3.8% of the tested compounds scored in any of these assays.

For COC(=O)c1ccc(CSc2nc(-c3ccco3)cc(C(F)(F)F)n2)o1 the results were Kir21 inh 0.76, hERG rescue -9, KCNQ1 inh inactive, KCNQ1 pot inactive, KCNK9 inh -11*, KCNK3 block inactive, KCNK9 inh conf 38%*, Kir21 sel inactive, HEK293 Tl ctr 45%*, KCNK3 inh conf 115* and KCNK3 uninduced 0.15*.
`O=[N+]([O-])c1cccc(C2CC(c3ccccc3)=NN2c2ccccc2)c1` (stereo not given) gave Kir21 inh 1.5, hERG rescue -5, KCNQ1 inh inactive, KCNQ1 pot inactive, KCNK9 inh -10*, KCNK3 block inactive, KCNK9 inh conf 56%*, Kir21 sel inactive, HEK293 Tl ctr 28%*, KCNK3 inh conf 94* and KCNK3 uninduced inactive.
Cc1cc(-c2ccc(C(C)C)c(S(=O)(=O)N3CCC(C)CC3)c2)on1 was read as Kir21 inh -0.02, hERG rescue -6, KCNQ1 inh 15*, KCNQ1 pot inactive, KCNK9 inh -17*, KCNK3 block -17*, KCNK9 inh conf 66%*, Kir21 sel inactive, HEK293 Tl ctr 53%*, KCNK3 inh conf 75* and KCNK3 uninduced inactive.
For Cc1ccc(CSCc2ccc(C(=O)NCCC(C)C)o2)cc1 the results were Kir21 inh 0.18, hERG rescue -6, KCNQ1 inh inactive, KCNQ1 pot inactive, KCNK9 inh inactive, KCNK3 block inactive, KCNK9 inh conf inactive, Kir21 sel inactive and HEK293 Tl ctr inactive.
Screening O=C(CC(CC(=O)c1ccccc1)c1ccccc1)c1ccccc1 returned Kir21 inh 0.83, hERG rescue -10, KCNQ1 inh inactive, KCNQ1 pot inactive, KCNK9 inh -12*, KCNK3 block -11*, KCNK9 inh conf 36%*, Kir21 sel inactive, HEK293 Tl ctr 34%*, KCNK3 inh conf 110* and KCNK3 uninduced inactive.
Screening CCC(=NCCc1c(C)[nH]c2ccccc12)C1=C(O)CC(c2ccccc2)CC1=O (stereo not given) returned Kir21 inh -0.65, hERG rescue -6, KCNQ1 inh inactive, KCNQ1 pot inactive, KCNK9 inh inactive, KCNK3 block inactive, KCNK9 inh conf inactive, Kir21 sel inactive and HEK293 Tl ctr inactive.
CCOC(=O)c1ccc(N2C(=O)c3n[nH]c(-c4ccco4)c3C2c2ccc([N+](=O)[O-])cc2)cc1 (stereo not given) was read as Kir21 inh -0.01, hERG rescue -5, KCNQ1 inh inactive, KCNQ1 pot inactive, KCNK9 inh -8.3*, KCNK3 block -9.8*, KCNK9 inh conf 56%*, Kir21 sel inactive, HEK293 Tl ctr 42%*, KCNK3 inh conf 138* and KCNK3 uninduced 0.11*.
For CN(/N=C/c1cc(Cl)cc(Cl)c1O)c1c(Cl)cccc1[N+](=O)[O-] the results were Kir21 inh 1.4, hERG rescue -5, KCNQ1 inh inactive, KCNQ1 pot inactive, KCNK9 inh -13*, KCNK3 block -11*, KCNK9 inh conf 62%*, Kir21 sel inactive, HEK293 Tl ctr 48%*, KCNK3 inh conf 116* and KCNK3 uninduced 0.15*.
CC(C)OCCCNC(=O)c1ccc2c(c1)S(=O)(=O)c1ccccc1C2=O was read as Kir21 inh 0.99, hERG rescue -13, KCNQ1 inh inactive, KCNQ1 pot inactive, KCNK9 inh inactive and KCNK3 block inactive.
Cc1ccccc1Nc1nc(Nc2ccccc2C)nc(SC2=NCCS2)n1 was read as Kir21 inh -1.1, hERG rescue -6, KCNQ1 inh inactive, KCNQ1 pot inactive, KCNK9 inh -9.9*, KCNK3 block -13*, KCNK9 inh conf 37%*, Kir21 sel inactive, HEK293 Tl ctr 26%*, KCNK3 inh conf 124* and KCNK3 uninduced 0.12*.
Cc1ccc(C)c(Nc2cc(C)nc(-c3ccccc3O)n2)c1 was read as Kir21 inh -0.32, hERG rescue -4, KCNQ1 inh inactive, KCNQ1 pot inactive, KCNK9 inh -9.4*, KCNK3 block -11*, KCNK9 inh conf 49%*, Kir21 sel inactive, HEK293 Tl ctr 40%*, KCNK3 inh conf 125* and KCNK3 uninduced 0.12*.
For N#Cc1cccc(C#N)c1NCC1CCCO1 (stereo not given) the results were Kir21 inh 0.43, hERG rescue -5, KCNQ1 inh inactive, KCNQ1 pot inactive, KCNK9 inh inactive and KCNK3 block inactive.
Screening Cc1ccc(C(c2nnnn2C2CCCCC2)N(C)C2CCCCC2)cc1 (stereo not given) returned Kir21 inh -0.01, hERG rescue -5, KCNQ1 inh inactive, KCNQ1 pot inactive, KCNK9 inh -9.4*, KCNK3 block inactive, KCNK9 inh conf inactive, Kir21 sel inactive, HEK293 Tl ctr 43%*, KCNK3 inh conf 117* and KCNK3 uninduced 0.13*.
CSc1nsc(/C=C/Nc2ccc(C)c(C)c2)c1C#N was read as Kir21 inh -0.5, hERG rescue -8, KCNQ1 inh inactive, KCNQ1 pot inactive, KCNK9 inh inactive and KCNK3 block inactive.
For CCOC(=O)c1c(C)oc2cc(Br)c(OC(C)C(=O)OCC)cc12 (stereo not given) the results were Kir21 inh -0.77, hERG rescue -19, KCNQ1 inh inactive, KCNQ1 pot inactive, KCNK9 inh inactive, KCNK3 block inactive, KCNK9 inh conf inactive, Kir21 sel inactive and HEK293 Tl ctr inactive.
For N=c1occ(C(=O)c2cc(F)ccc2O)cc1C(=O)NC1CCCCC1 the results were Kir21 inh -0.48, hERG rescue -11, KCNQ1 inh inactive, KCNQ1 pot inactive, KCNK9 inh inactive and KCNK3 block inactive.
Screening C#CCN(Cc1ccco1)C(=O)c1cc(COc2ccc(F)cc2Cl)on1 returned Kir21 inh -0.03, hERG rescue -7, KCNQ1 inh inactive, KCNQ1 pot inactive, KCNK9 inh -9.3*, KCNK3 block -11*, KCNK9 inh conf inactive, Kir21 sel inactive, HEK293 Tl ctr 34%*, KCNK3 inh conf 115* and KCNK3 uninduced 0.15*.
